In paper PMC7647946 (Drug delivery and translational research, 2021):

Experiments:
rats with heart failure = settings: cited from earlier work
[1] = Pharmacokinetics of PD98059 following IV injection; assay type: in vivo, rat
Outline: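 Male Sprague-Dawley rats, urethane-anaesthetised, received slow femoral-vein infusion of test compound (0.5 mg/ml, 2 ml, 10% Tween 80/DPBS). Blood drawn at 5, 15, 30, 60, 180 and 360 min into K2-EDTA, plasma stored at −80° C. 100 μl plasma spiked with 7-hydroxyflavone, acetonitrile-precipitated, dried and reconstituted. HPLC against naïve-plasma standards; n=3 (n=1 at 6 h). PK Solver 1-/2-compartment fits; non-compartmental AUC0-t.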

[2] = tested on: pERK1/2 expression in PVN; settings: 1-hour ICV infusion, rats with heart failure; ref [23]; cited from earlier work
Organ = assay type: in vivo, rat; settings: healthy rats
Outline: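 Male Sprague-Dawley rats (6–8 weeks, 275–300 g), urethane-anaesthetised, with a femoral-vein cannula. Test compound at 0.5 mg/ml in 10% Tween 80/sterile 1X DPBS, 2 ml infused slowly. Brain taken at 1 and 3 h (n=3 per time), rinsed, held at −80° C. 200–400 mg homogenised in DPBS with 7-hydroxyflavone internal standard. Cold-acetonitrile precipitation, N2 drying, mobile-phase reconstitution. HPLC-diode array against naïve-tissue standards; mean ± SD.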

[3] = Solubility of PD98059 in the release medium; assay type: physicochemical; settings: 0.4% v/v Tween 80 in 1X DPBS, 37° C
[4] = 1-hour ICV infusion, rats with heart failure, ref [23]
[5] = 1-compartment model, IV 1 mg, healthy rats
[6] = 2-compartment model, IV 1 mg, healthy rats
[7] = non-compartmental analysis, IV 1 mg, healthy rats

AUC0-inf [1, 5]: 76774.83 ng·min/mL
AUC0-t [1, 5]: 76774.82 ng·min/mL
AUMC [1, 5]: 1716754 ng.min^2/ml
C0 [1, 5]: 3433.44 ng/mL
CI [1, 5]: 13.03 mL/min
K [1, 5]: 0.045 min⁻¹
MRT [1, 5]: 0.3727 h
T1/2 [1, 5]: 0.258 h
V [1, 5]: 291.25 mL
Vss [1, 5]: 291.25 mL
A [1, 6]: 3236.5 ng/mL
AUC0-inf [1, 6]: 135064 ng·min/mL
AUC0-t [1, 6]: 131605.22 ng·min/mL
AUMC [1, 6]: 11287504.55 ng.min^2/ml
B [1, 6]: 980.76 ng/mL
C0 [1, 6]: 4217.23 ng/mL
CI [1, 6]: 7.4 mL/min
K10 [1, 6]: 0.031 min⁻¹
K12 [1, 6]: 0.05 min⁻¹
K21 [1, 6]: 0.031 min⁻¹
MRT [1, 6]: 1.393 h
V [1, 6]: 237.12 mL
Vss [1, 6]: 618.76 mL
α [1, 6]: 0.104 min
β [1, 6]: 0.0094 min
AUC0-t ([1]; IV 1 mg PD98059 in solution, NCA): 142720 ng·min/mL
K (elimination rate constant) ([1]; non-compartmental analysis, IV 1 mg PD98059 in 10% Tween 80, healthy rats, plasma): 0.0074 min⁻¹
AUC0-inf [1, 7]: 152980.9 ng·min/mL
AUC0-t [1, 7]: 142723.37 ng·min/mL
AUMC0-inf [1, 7]: 14922241.77 ng.min^2/ml
C0 (plasma concentration at 0 time) [1, 7]: 3863.5 ng/mL
CI (clearance) [1, 7]: 6.54 mL/min
MRT0-inf [1, 7]: 1.626 h
V (volume of distribution) [1, 7]: 885.82 mL
Vss (steady state volume of distribution) [1, 7]: 637.62 mL
T1/2 (plasma half-life) ([1]; non-compartmental analysis, IV 1 mg, healthy rats, plasma): 1.566 h
brain PD98059 level (Organ; 1 hour after IV 1 mg): approximately 410 ng/g
brain PD98059 level (Organ; 3 hours after IV 1 mg): ~76 ng/g
solubility in release medium [3]: approximately 113 μg/ml
SMILES: COc1cccc(-c2cc(=O)c3ccccc3o2)c1N [PD98059]
neuronal excitation in PVN (rats with heart failure; [4]): decreased
renal sympathetic nerve activity (rats with heart failure; [4]): decreased
plasma norepinephrine (index of overall sympathetic nerve activity) (rats with heart failure; chronic (4 week) ICV infusions, heart failure rats, ref [19]): reduced
pERK1/2 expression in PVN [2]: decreased
